According to PMC5087331 (Journal of Medicinal Chemistry, 2016):

How the values were obtained:
[1] = system: clinical E. coli strain UTI89; test: Hemagglutination inhibition; assay type: cell-based, Escherichia coli
UTI89KAN (UPEC) [2] = test: Treatment of chronic urinary tract infection in mice; assay type: in vivo, C3H/HeN female mice; conditions: chronic UTI
Procedure, shortened: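 Female C3H/HeN mice were infected transurethrally with 1–2 × 10^8 UTI89KAN. Urine titers were taken on day 12, and mice with ≥10^5 were counted as chronic. At 2 weeks they received oral test compound (25 or 50 mg/kg) in 100 μL 10% cyclodextrin. Bladders were harvested at set times after dosing and plated on kanamycin LB. Geometric means; Mann–Whitney versus vehicle or 0 h.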

UTI89KAN (UPEC) [3] = test: Prophylactic treatment of acute urinary tract infection in mice; assay type: in vivo, C3H/HeN female mice; conditions: 25 mg/kg PO 30 min prior to UPEC infection, bacterial titers 6 h postinfection
Procedure, shortened: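 6–8-week female C3H/HeN mice were dosed orally with 25 mg/kg test compound in 10% cyclodextrin. After 30 min they were inoculated transurethrally under isoflurane with 1–2 × 10^7 UTI89KAN (grown 2 × 24 h static in LB, 37 °C; washed, in PBS). At 6 h, bladders were homogenised and plated on LB + 50 μg/mL kanamycin. Geometric means from ≥2 experiments; Mann–Whitney versus vehicle.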

[4] = target: FimH lectin domain (FimHL) (Escherichia coli, UniProt P08191); test: Differential scanning fluorimetry; assay type: binding; conditions: isothermal shift melting point assay
Procedure, shortened: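 FimH lectin domain (FimHL) at 10 μM, heated with or without 100 μM mannoside. Melting temperature measured by differential scanning fluorimetry. Value is the shift in melting temperature relative to protein without mannoside.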

[5] = 25 mg/kg oral, 12 h post treatment

Chain of FimH lectin domain (FimHL) (P08191 22-179): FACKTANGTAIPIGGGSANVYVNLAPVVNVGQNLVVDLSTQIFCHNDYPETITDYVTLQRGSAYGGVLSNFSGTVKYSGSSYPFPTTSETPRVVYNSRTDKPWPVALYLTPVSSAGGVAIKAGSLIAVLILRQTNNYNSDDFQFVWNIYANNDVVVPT

Question: `CNC(=O)c1cccc(-c2ccc([C@H](O)[C@H]3O[C@H](CO)[C@@H](O)[C@H](O)[C@@H]3O)cc2)c1` [6S, 4′-[(α-D-Mannopyranosyl)-(S)-hydroxymethyl]-N-methyl-[1,1′biphenyl]-3-carboxamide] was tested. Which “fold less potency in the HA assay than 5” value ([1]; comparator 5) did it give?
Answer: 25 fold

Question: Which results are given for `CNC(=O)c1cccc(-c2ccc([C@@H](O)[C@H]3O[C@H](CO)[C@@H](O)[C@H](O)[C@@H]3O)c(C)c2)c1` [21R, 4′-[(α-D-Mannopyranosyl)-(R)-hydroxymethyl]-N,3′-dimethyl-[1,1′biphenyl]-3-carboxamide]?
Answer: bladder burdens relative to untreated mice (UTI89KAN (UPEC) [2]; [5]): three logs lower; change in bladder burdens compared to vehicle (UTI89KAN (UPEC) [2]; [5]): dramatic and significant decrease in CFUs

Question: With `CNC(=O)c1cccc(-c2ccc(O[C@H]3O[C@H](COC(C)=O)[C@@H](OC(C)=O)[C@H](OC(C)=O)[C@@H]3OC(C)=O)c(C)c2)c1` [23a, 4′-(2,3,4,6-Tetra-O-acetyl-α-D-mannopyranosyloxy)-N,3′-dimethyl-[1,1′biphenyl]-3-carboxamide] as the compound, how does the “efficacy compared to 23 as prophylaxis therapy” value (UTI89KAN (UPEC) [3]) read?
Answer: improved efficacy compared to 23

Question: What about the “change in bladder burdens compared to vehicle” value (UTI89KAN (UPEC) [2]; [5]) of the same compound?
Answer: similar, but statistically significant, decrease in bladder burdens

Question: For `CNC(=O)c1cccc(-c2ccc(O[C@H]3O[C@H](COP(=O)(O)O)[C@@H](O)[C@H](O)[C@@H]3O)c(C)c2)c1` [23b, 4′-(6-Dihydrogen Phosphate-α-D-mannopyranosyloxy)-N,3′-dimethyl-[1,1′biphenyl]-3-carboxamide], which “efficacy compared to 23 as prophylaxis therapy” value (UTI89KAN (UPEC) [3]) is on record?
Answer: improved efficacy compared to 23

Question: `CNC(=O)c1cccc(-c2ccc(O[C@H]3O[C@H](COC(=O)CN(C)C)[C@@H](O)[C@H](O)[C@@H]3O)c(C)c2)c1` [23c, 4′-[6-O-(N,N-Dimethylaminoacetyl)-α-D-mannopyranosyloxy]-N,3′-dimethyl-[1,1′biphenyl]-3-carboxamide] was tested. Which “efficacy compared to 23 as prophylaxis therapy” value (UTI89KAN (UPEC) [3]) did it give?
Answer: did not show enhanced efficacy

Question: Which “binding affinity to FimH relative to 1” value [4] does the source give for `COC(=O)c1cccc(-c2ccc(N[C@H]3O[C@H](CO)[C@@H](O)[C@H](O)[C@@H]3O)cc2)c1` [compound 2, 4′-(α-D-Mannopyranosylamino)-[1,1′biphenyl]-3-carboxylic Acid Methyl Ester] here?
Answer: equivalent binding affinity to FimH

Question: Which “binding affinity to FimH relative to 1” value [4] does the source give for `COC(=O)c1cccc(-c2ccc(S[C@H]3O[C@H](CO)[C@@H](O)[C@H](O)[C@@H]3O)cc2)c1` [compound 3, 4′-(α-D-Mannopyranosylthio)-[1,1′biphenyl]-3-carboxylic Acid Methyl Ester] here?
Answer: equivalent binding affinity to FimH

Question: How did the “fold decrease in activity relative to 23” value ([1]; comparator 23) turn out when `CNC(=O)c1cccc(-c2ccc(C[C@H]3O[C@H](CO)[C@@H](O)[C@H](O)[C@@H]3O)c(C)c2)c1` [compound 22, 4′-[(α-D-Mannopyranosyl)methyl]-N,3′-dimethyl-[1,1′biphenyl]-3-carboxamide] was run?
Answer: 30 fold

Question: Which results are given for `CNC(=O)c1cc(C(=O)NC)cc(-c2ccc(O[C@H]3O[C@H](CO)[C@@H](O)[C@H](O)[C@@H]3O)c(C)c2)c1` [compound 24]?
Answer: fold more potent than 23 in HA assay ([1]; comparator 23): 4 fold; change in bladder burdens compared to vehicle (UTI89KAN (UPEC) [2]; [5]): noticeable, but not significant, decrease in bladder burdens; bladder burden at 6 h (UTI89KAN (UPEC) [2]; 50 mg/kg oral): 10^4 CFUs; bladder burden at 12 hours (geometric mean) (UTI89KAN (UPEC) [2]; 50 mg/kg oral): 10^5; bladder burden 2 h postdosing (UTI89KAN (UPEC) [2]; 50 mg/kg oral, from 10^7 CFUs at 0 h): approximately 10^5 CFUs
